Screens from PubChem.
TRPC6 act – mouse TRPC6 channel activation; Q61143; HEK293-TRPC6 membrane potential dye fluorescence; active compounds read high; B-score at 10 µM; 310,000 compounds, 0.13% hits; AID 2550;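 active = B-score of the integrated fluorescence ratio above library mean plus 3 SD, and starting fluorescence ratio within library mean plus 5 SD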;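 note: higher score means more depolarization so channel activation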
TRPC4 block – inhibitors of mouse TRPC4 channel; Q9QUQ5; HEK293 TRPC4beta/mu-opioid, DAMGO-evoked Fluo4 calcium flux; active compounds read low; B-score at 10 µM; 300,000 compounds, 0.39% hits; AID 2247;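 active = B-score over 3 SD under the library average, no early fluorescence shift, positive overall ratio signal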
Target sequence (Q9QUQ5 whole entry, looked up): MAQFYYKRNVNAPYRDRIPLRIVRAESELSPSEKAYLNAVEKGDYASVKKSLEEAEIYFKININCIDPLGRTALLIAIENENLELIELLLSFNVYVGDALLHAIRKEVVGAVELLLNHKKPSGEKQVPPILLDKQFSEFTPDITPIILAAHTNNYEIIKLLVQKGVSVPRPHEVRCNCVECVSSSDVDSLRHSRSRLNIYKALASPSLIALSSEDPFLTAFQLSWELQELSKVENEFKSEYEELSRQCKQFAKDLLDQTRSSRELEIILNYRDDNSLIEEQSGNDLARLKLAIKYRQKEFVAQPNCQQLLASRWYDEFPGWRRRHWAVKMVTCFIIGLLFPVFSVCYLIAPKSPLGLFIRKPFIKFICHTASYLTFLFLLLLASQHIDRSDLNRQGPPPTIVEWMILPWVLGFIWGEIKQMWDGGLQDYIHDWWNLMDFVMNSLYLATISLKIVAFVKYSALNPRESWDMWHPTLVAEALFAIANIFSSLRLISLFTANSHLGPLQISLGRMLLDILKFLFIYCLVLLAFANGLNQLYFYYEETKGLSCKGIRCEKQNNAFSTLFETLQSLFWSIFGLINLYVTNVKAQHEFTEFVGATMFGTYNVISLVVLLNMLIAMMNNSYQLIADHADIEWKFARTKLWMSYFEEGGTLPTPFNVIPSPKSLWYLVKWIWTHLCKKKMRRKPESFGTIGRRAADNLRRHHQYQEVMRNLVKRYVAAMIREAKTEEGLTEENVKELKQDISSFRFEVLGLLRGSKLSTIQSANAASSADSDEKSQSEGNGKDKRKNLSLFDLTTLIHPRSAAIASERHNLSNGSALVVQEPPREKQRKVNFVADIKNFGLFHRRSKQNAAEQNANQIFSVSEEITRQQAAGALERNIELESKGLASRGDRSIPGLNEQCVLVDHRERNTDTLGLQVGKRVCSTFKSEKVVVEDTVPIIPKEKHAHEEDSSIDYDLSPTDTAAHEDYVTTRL
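Material: HEK293 cells with stable TRPC4beta plus mu-opioid receptor expression; probe or stimulus: DAMGO in two steps, submaximal then maximal; technique: Fluo4 calcium fluorescence by kinetic imaging, 5 s 1 Hz baseline; measure: integrated fluorescence ratio relative to baseline, converted to per-well B score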
TRPC4 potent – TRPC4 (mouse) allosteric potentiation. HEK293 TRPC4beta/mu-opioid, DAMGO EC20, Fluo-4 Ca2+ flux; active compounds read high. B-score at 10 µM. Q9QUQ5. 310,000 compounds, 0.42% hits;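 active = B-score of calcium response area above 5 SD of library B-scores, with initial fluorescence ratio within 5 SD of library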
TRPC4 act – activators of mouse TRPC4 channel | Q9QUQ5 | HEK293 TRPC4beta/mu-opioid, Fluo4 calcium fluorescence; active compounds read high | B-score at 10 µM | 310,000 compounds, 0.49% hits | AID 2237;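 active = B-score above 5 SD of library B-scores, and initial fluorescence ratio not above library mean plus 5 SD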;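 note: positive B-score marks a calcium rise read as TRPC4 activation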
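System – HEK293 cells stably co-expressing mouse TRPC4beta and mu-opioid receptor · Signal – Fluo4 calcium-sensitive dye fluorescence, kinetic, 1 Hz baseline · Benchmarks – buffer (low) and maximal DAMGO (high) · Read-out – B score of integrated fluorescence ratio per well · Incubation – dye loading 45 min room temperature, 110 s kinetic read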
TRPC6 inhibitor – blocks the mouse TRPC6 cation channel. Q61143. HEK293-TRPC6, membrane potential dye, ACh-evoked depolarization; active compounds read low. B-score at 10 µM. 310,000 compounds, 1.1% hits;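 active = B-score under library mean minus 3 SD, initial fluorescence not abnormally high, positive integrated signal ratio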;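 note: B-score derived from integrated fluorescence ratio over the kinetic read; more negative B-score means stronger inhibition of depolarization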
TRPC4 sel inh 2 – second check of whether TRPC6 inhibitors also affect mouse TRPC4 | shares compounds with TRPC6 inhibitor | HEK293 TRPC4/MOR, membrane potential dye fluorescence; channel activated by saturating DAMGO dose | inhibition, % at 10 µM | 920 compounds, 42% hits | AID 2776;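 active = compounds whose fluorescence signal differed from control wells by over 3 SD, either direction, in both duplicate plates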
TRPC4 spec – tests whether TRPC6 inhibitors also affect mouse TRPC4 | shares compounds with TRPC6 inhibitor | HEK293 TRPC4/mu-opioid, membrane potential fluorescence | activity change, negative = inhibition, % at 10 µM | 920 compounds, 61% hits | AID 2777;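 active = rise or fall in signal beyond 3 SD of buffer-only wells in both replicate plates, either sign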;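 note: integrated kinetic ratio of fluorescence range over baseline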
HEK293 MPD ctr 2-1 – second check of TRPC6 inhibitor effects in parental HEK293 cells; AID 2779; signal change vs control, % at 10 µM; shares compounds with TRPC6 inhibitor; parental HEK293 membrane potential dye fluorescence; maximal acetylcholine challenge after compound addition; 920 compounds, 31% hits;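 active = membrane potential signal moving either way by over 3 SD of the maximum-effect control, in both duplicate plates, meaning non-specific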
HEK293 MPD ctr-1 – parental HEK293 nonspecific activity of TRPC6 inhibitors; shares compounds with TRPC6 inhibitor; parental HEK293 membrane potential dye fluorescence; membrane potential signal change, % at 10 µM; 920 compounds, 60% hits;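 active = membrane potential signal shifting up or down by more than 3 SD of buffer-only wells, on both duplicate plates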
HEK293 MPD ctr-2 – parental HEK293 nonspecific activity of TRPC6 modulators; 2,400 compounds, 51% hits; shares compounds with TRPC6 inhibitor; AID 488924; membrane potential dye fluorescence; membrane potential signal change, % at 10 µM;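 active = membrane potential signal moves up or down beyond 5 SD from buffer-only wells, on both duplicate plates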
HEK293 MPD ctr 2-2 – parental HEK293 nonspecific activity of TRPC6 modulators, second screen; inhibition, % at 10 µM; AID 488926; membrane potential dye fluorescence; after compound, maximal acetylcholine stimulation; shares compounds with TRPC6 inhibitor; 2,400 compounds, 14% hits;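 active = membrane potential signal drops by more than 5 SD from the mean control signal, in both duplicate plates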
TRPC4/MOR mod – selectivity of TRPC6 modulators against mouse TRPC4; shares compounds with TRPC6 inhibitor; HEK293 TRPC4/mu-opioid, membrane potential fluorescence; percent change from control (negative = decrease, positive = increase), % at 10 µM; 2,400 compounds, 69% hits;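 active = membrane potential signal moved up or down beyond 5 SD of buffer control wells, in both duplicate plates, actives on both sides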
TRPC4 ctr inh 2 – second check of whether TRPC6 modulators also affect mouse TRPC4; shares compounds with TRPC6 inhibitor; HEK293 TRPC4/mu-opioid, membrane potential dye fluorescence; stimulated with maximal-effect DAMGO; inhibition, % at 10 µM; 2,400 compounds, 55% hits; AID 488928;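 active = drop in membrane potential signal beyond 5 SD of the control wells in both duplicate plates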;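 note: TRPC4 counter screen for TRPC6 hits run under conditions tuned for TRPC6 not TRPC4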
TRPC6 block conf – confirmation of mouse TRPC6 inhibitors; AID 488960; 3,300 compounds, 43% hits; shares compounds with TRPC6 inhibitor; HEK293-TRPC6, membrane potential dye, ACh-evoked depolarization; inhibition, % at 10 µM;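 active = fluorescence ratio falls more than 5 SD below the full-stimulation control mean, in both duplicate runs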;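 note: integrated fluorescence ratio of peak minus minimum over baseline after agonist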
TRPC6 act confirm – mouse TRPC6 activator confirmation; 2,800 compounds, 11% hits; AID 488961; HEK293-TRPC6 membrane potential dye fluorescence, FDSS; shares compounds with TRPC6 inhibitor; activation, % at 10 µM;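 active = ratio signal rise beyond 5 SD above unstimulated control wells' mean, seen in both duplicate runs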
Numbers stand for hits; 0 = inactive; - = no result shown. The list is not random: actives were taken first. Their share in the collection is about 2.3%.

SMILES	TRPC6 act	TRPC4 block	TRPC4 potent	TRPC4 act	TRPC6 inhibitor	HEK293 MPD ctr-2	HEK293 MPD ctr 2-2	TRPC4/MOR mod	TRPC4 ctr inh 2	TRPC6 block conf	TRPC6 act confirm	others
COC(=O)CCC(=O)OC1(C)C(=O)C=C2C=C(C3CC3)OC=C2C1=O (centres undefined)	0	0	0	0	0	-	-	-	-	-	-
CCN(c1ccc(OC)cc1)S(=O)(=O)c1ccc2c(c1)CC(C)N2C(=O)C1CC1 (centres undefined)	0	0	0	0	0	-	-	-	-	-	-
CN(C)c1ccc(N=Nc2cccc3ccoc23)cc1	0	0	0	0	-5.75	0	0	0	41.0%	0	0
O=C1Nc2ccccc2/C1=N\N=C\C1=C(N2CCOCC2)C(=C\c2ccccc2)/CC1	0	0	0	0	-9.5	-	-	-	-	90%	0	TRPC4 sel inh 2=33%;TRPC4 spec=-29%;HEK293 MPD ctr 2-1=-22%;HEK293 MPD ctr-1=-326%
CCC(O)CNc1nc(SC)nc2sc3c(c12)CCN(C)C3 (centres undefined)	0	0	0	0	-7.15	-167.0%	0	-39.0%	36.0%	0	0
COc1ccc(/C=C/C(=O)NC(=S)NNC(=O)c2c(-c3ccccc3)noc2C)cc1	0	0	0	0	0	-	-	-	-	-	-
O=C(CNC1CCCCCC1)Nc1ccc(N2CCCC2)cc1	0	0	0	0	0	-	-	-	-	-	-
COc1cc(OC)c(C(=O)N(CCc2ccccc2)Cc2ccccc2)cc1OC	0	0	0	0	-6.89	-	-	-	-	0	0	TRPC4 sel inh 2=0;TRPC4 spec=15.5%;HEK293 MPD ctr 2-1=0;HEK293 MPD ctr-1=9.0%
Cc1ncc(CSc2nc3ccccc3[nH]2)c(N)n1	0	0	0	0	0	-	-	-	-	-	-
CN(C)CCNc1nc(-c2ccco2)c2c(c1C#N)CC(C)(C)OC2	0	0	0	0	-9.7	-396.0%	77.5%	-65.0%	75.5%	77.0%	0
COc1ccc(-c2nc3ccccc3c(=O)n2CC(C)C)cc1	0	0	0	0	0	-	-	-	-	-	-
Cc1ccc(C)c(OCCCCN2CCNCC2)c1C	0	0	15	0	-5.6	0	0	0	50%	53%	-
Nc1c(-c2cccc(Cl)c2)cnn1-c1ccccc1	0	0	0	0	-7.1	-124%	0	-18%	76%	52%	0
CCN1C(=O)[C@H]2[C@@H](c3ccc(-c4ccc(Cl)c(Cl)c4)cc3)N[C@@](Cc3ccccc3)(C(=O)OC)[C@H]2C1=O	0	0	0	0	0	-	-	-	-	-	-
Cc1ncc(CN2CCN(CCc3ccccc3)C(CCO)C2)s1 (centres undefined)	0	0	0	0	0	-	-	-	-	-	-
O=C(OCc1csc(-c2ccccc2)n1)c1ccc(O)cc1	0	0	0	0	-10	-	-	-	-	73%	-	TRPC4 sel inh 2=0;TRPC4 spec=-9.2%;HEK293 MPD ctr 2-1=0;HEK293 MPD ctr-1=0
CN1CCCCc2c1nc1ccccc1c2N (tested in a mixture with another compound)	0	-7	0	0	-8.6	-	-	-	-	86.6%	0	TRPC4 sel inh 2=4.5%;TRPC4 spec=-18.8%;HEK293 MPD ctr 2-1=0;HEK293 MPD ctr-1=-251.5%
Cn1c(=O)c([N+](=O)[O-])c(N2CCN(Cc3ccc4c(c3)OCO4)CC2)c2ccccc21	0	0	0	0	0	-	-	-	-	-	-
CCOC(=O)c1[nH]ncc1CN1CCCC(C(=O)c2ccc(SC)cc2)C1 (centres undefined)	0	0	0	0	-5.7	0	0	11%	30%	0	-
Cn1cc(C(=O)N2CCN(c3ccccc3)CC2)c(=O)c2cc(S(=O)(=O)N3CCCC3)ccc21	0	0	0	0	0	-	-	-	-	-	-
CCOC(=O)c1[nH]ncc1CN1CCCC(C(=O)c2cccc3ccccc23)C1 (centres undefined)	0	0	0	0	0	-	-	-	-	-	-
CC(C)c1c(C(=O)N/N=C/c2ccsc2)nnn1-c1nonc1N	0	0	0	0	0	-	-	-	-	-	-
CCC1CCCCN1CCn1c(=S)[nH]c2cc(OC)c(OC)cc2c1=O (centres undefined)	0	0	0	0	-6.3	0	0	10%	28%	0	0
CN1CCN(c2ccc(Cl)cc2NC(=O)c2ccc(S(=O)(=O)N3CCCCCC3)cc2)CC1	0	0	0	0	0	-	-	-	-	-	-
COc1ccccc1CNCC(=O)Nc1ccc(C(F)(F)F)cc1	0	0	0	0	-5.2	0	0	0	42%	0	0
SMILES	TRPC6 act	TRPC4 block	TRPC4 potent	TRPC4 act	TRPC6 inhibitor	HEK293 MPD ctr-2	HEK293 MPD ctr 2-2	TRPC4/MOR mod	TRPC4 ctr inh 2	TRPC6 block conf	TRPC6 act confirm	others
Clc1ccc(CNC2CCN(Cc3ccccc3)CC2)cc1	0	0	0	0	-6	0	0	0	55%	0	-
CCN(CC)CCSc1nnc2c3ccccc3n(CCc3ccccc3)c2n1	0	0	0	0	-7.5	-	-	-	-	0	0	TRPC4 sel inh 2=18%;TRPC4 spec=0.5%;HEK293 MPD ctr 2-1=0;HEK293 MPD ctr-1=-198%
Cc1cccc(OCC(=O)Nc2ccc(S(=O)(=O)N3CCN(C)CC3)cc2)c1	0	0	0	0	0	-	-	-	-	-	-
Cc1cc(C)cc(N(CCC#N)C(=O)COC(=O)C2CCN(c3ccc(C(F)(F)F)cn3)CC2)c1	0	0	0	0	-6.42	0	0	13.5%	0	0	0
CC1(C)Cc2c(C#N)c(NCc3ccco3)nc(-c3ccco3)c2CO1	0	0	0	0	0	-	-	-	-	-	-
COc1ccc(-c2nc3cc(C)ccn3c2NCC2CCCO2)cc1OC (centres undefined)	0	0	0	0	-6.91	-223.0%	80.5%	-37.5%	44.0%	55.5%	0
Cc1[nH]c2ccc(C(=O)OCCN(C)C)cc2c1C	0	0	0	0	0	-	-	-	-	-	-
CCCCOc1ccc(CSC2=NCCN2)cc1[N+](=O)[O-]	0	0	0	0	0	-	-	-	-	-	-
OCCOCCn1c(-c2ccccc2)nc(=S)c2c1CCCC2	0	0	0	0	-7.69	-321.5%	86.0%	-51.5%	53.0%	60.5%	0
Cc1ccccc1-n1nc(C(=O)c2cccs2)cc(-c2nc3ccccc3[nH]2)c1=N	0	0	0	0	-11	-	-	-	-	0	0	TRPC4 sel inh 2=66%;TRPC4 spec=-9.6%;HEK293 MPD ctr 2-1=0;HEK293 MPD ctr-1=0
COc1ccc(CCN(C)C(=O)c2ccc(S(=O)(=O)Nc3ccccc3F)cc2)cc1OC	0	0	0	0	0	-	-	-	-	-	-
CCCCC(CC)Cn1c(N)c(C#N)c2nc3ccccc3nc21 (centres undefined)	0	0	0	0	-6.02	0	0	0	0	0	0
